Source: ChEMBL document CHEMBL3425508, “Discovery of potent hexapeptide agonists to human neuromedin u receptor 1 and identification of their serum metabolites” (ACS Med Chem Lett, 2015)
Calls of active or inactive are those of the source. No cut-off for these calls is given here. Residues, ends and D or L forms follow the SMILES beside them. *: point of attachment. Acetyl(2-thienyl) = O=C(Cc1cccs1)*; Hydrocinnamoyl = O=C(CCc1ccccc1)*; PhAc = O=C(Cc1ccccc1)*; X1 = O=C(CCc1cccs1)*

Columns and labels:
[1] = system: Serum; test: Retention time in 25% rat serum treated with 1 mM (S)-2-((S)-2-((S)-1-((S)-2-((S)-2-((S)-3-(1H-indol-3-yl)-2-(2-(thiophen-2-yl)acetamido)propanamido)-3-(4-fluorophenyl)propanamido)-5-guanidinopentanoyl)pyrrolidine-2-carboxamido)-5-guanidinopentanamido)succinamide incubated for 30 mins at 37 degC by RP-HPLC method; format: ADME, cell-free; settings: 0.5 h
Summary of the method: (§1)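 Peptides incubated in 25% rat serum at 37 °C and sampled over time (10, 30, 60 min). Samples extracted on Sep-Pak C18 cartridges and analysed by C18 RP-HPLC with UV detection at 220 nm. Metabolites identified by mass spectrometry. Recovery of intact peptide measured at 10 or 60 min, in triplicate.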

[2] = system: Serum; test: Drug level in 25% rat serum treated with 1 mM (S)-2-((S)-2-((S)-1-((6S,9S,12S)-12-((1H-indol-3-yl)methyl)-1-amino-9-benzyl-1-imino-8,11,14-trioxo-15-(thiophen-2-yl)-2,7,10,13-tetraazapentadecanecarbonyl)pyrrolidine-2-carboxamido)-5-guanidinopentanamido)succinamide assessed as compound formation at 37 degC by RP-HPLC method; format: ADME, cell-free; summary of the method: as §1
[3] = target: Neuromedin-U receptor 2 (Homo sapiens, UniProt Q9GZQ4); test: Agonist activity at human NMUR2 expressed in CHO cells assessed as intracellular calcium flux at 1 and 10 nM by Fluo-4 AM dye based fluorometric imaging method relative to 1000 nM human neuromedin U; format: functional, cell-based
Neuromedin-U receptor 2, sequence (Q9GZQ4 whole entry): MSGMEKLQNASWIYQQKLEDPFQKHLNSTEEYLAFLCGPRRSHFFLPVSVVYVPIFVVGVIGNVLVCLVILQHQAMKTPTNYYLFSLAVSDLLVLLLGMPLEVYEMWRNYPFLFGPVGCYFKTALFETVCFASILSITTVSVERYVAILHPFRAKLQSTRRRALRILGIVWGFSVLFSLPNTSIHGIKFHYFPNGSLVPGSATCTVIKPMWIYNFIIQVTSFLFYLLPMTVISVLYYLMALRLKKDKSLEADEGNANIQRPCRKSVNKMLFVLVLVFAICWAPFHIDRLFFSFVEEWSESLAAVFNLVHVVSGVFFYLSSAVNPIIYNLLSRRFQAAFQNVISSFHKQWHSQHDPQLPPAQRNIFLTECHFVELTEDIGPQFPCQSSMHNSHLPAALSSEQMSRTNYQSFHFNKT

[4] = target: T1, Neuromedin-U receptor 1 (Homo sapiens) (UniProt Q9HB89); test: Agonist activity at human NMUR1 expressed in CHO cells assessed as intracellular calcium flux at 1 and 10 nM by Fluo-4 AM dye based fluorometric imaging method relative to 1000 nM human neuromedin U; format: functional, cell-based
T1 sequence (whole entry): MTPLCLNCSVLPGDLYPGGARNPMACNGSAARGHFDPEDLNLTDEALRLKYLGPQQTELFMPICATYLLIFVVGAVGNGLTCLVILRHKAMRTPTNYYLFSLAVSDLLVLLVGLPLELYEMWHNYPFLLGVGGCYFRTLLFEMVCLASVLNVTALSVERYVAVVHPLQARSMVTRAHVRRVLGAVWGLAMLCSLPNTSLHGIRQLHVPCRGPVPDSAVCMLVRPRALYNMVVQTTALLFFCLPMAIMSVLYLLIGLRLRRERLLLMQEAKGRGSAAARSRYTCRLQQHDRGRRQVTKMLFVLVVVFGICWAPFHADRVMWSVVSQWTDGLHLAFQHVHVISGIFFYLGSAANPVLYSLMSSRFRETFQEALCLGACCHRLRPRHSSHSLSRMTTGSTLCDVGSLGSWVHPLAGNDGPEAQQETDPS

[5] = Drug metabolism in 25% rat serum assessed as drug recovery at 1 mM incubated for 60 mins at 37 degC by RP-HPLC method; format: ADME, cell-free; settings: read-out: Drug recovery; summary of the method: as §1
[6] = system: Serum; test: Drug level in 25% rat serum treated with 1 mM (S)-2-((S)-2-((S)-1-((6S,9S,12S)-1-amino-9-benzyl-1-imino-12-isobutyl-8,11,14-trioxo-16-phenyl-2,7,10,13-tetraazahexadecanecarbonyl)pyrrolidine-2-carboxamido)-5-guanidinopentanamido)succinamide assessed as compound formation at 37 degC by RP-HPLC method; format: ADME, cell-free; summary of the method: as §1
[7] = system: Serum; test: Drug metabolism in 25% rat serum assessed as formation of 3-phenylpropionyl-Leu1-Phe2-OH at 1 mM at 37 degC by RP-HPLC method; format: ADME, cell-free; settings: 1000 µM; summary of the method: as §1
[8] = Drug metabolism in 25% rat serum assessed as drug recovery at 1 mM incubated for 10 mins at 37 degC by RP-HPLC method; format: ADME, cell-free; settings: read-out: Drug recovery; summary of the method: as §1
[9] = system: Serum; test: Drug metabolism in 25% rat serum assessed as cleavage at Phe(2)-Arg(3) site at 1 mM at 37 degC by RP-HPLC method; format: ADME, cell-free; settings: 1000 µM; summary of the method: as §1
[10] = system: Serum; test: Drug metabolism in 25% rat serum assessed as cleavage at Arg(5)-Asn(6) site at 1 mM at 37 degC by RP-HPLC method; format: ADME, cell-free; settings: 1000 µM; summary of the method: as §1
[11] = system: Serum; test: Drug metabolism in 25% rat serum assessed as formation of 3-phenylpropionyl-Leu1-Phe2-Arg3-Pro4-Arg5-OH at 1 mM at 37 degC by RP-HPLC method; format: ADME, cell-free; settings: 1000 µM; summary of the method: as §1

Activity [3] | Activity [4] | Drug metabolism [6] | Compound | also measured
 |  |  | O=C(Cc1cccs1)N[C@@H](Cc1c[nH]c2ccccc12)C(=O)N[C@@H](Cc1ccc(F)cc1)C(=O)O | Retention_time [1]: 61.2 min
 |  |  | O=C(Cc1cccs1)N[C@@H](Cc1c[nH]c2ccccc12)C(=O)N[C@@H](Cc1ccccc1)C(=O)O | Drug metabolism [2]: metabolite_detected
inactive | inactive |  | N=C(N)NCCC[C@H](NC(=O)[C@@H]1CCCN1C(=O)[C@H](CCCNC(=N)N)NC(=O)[C@H](Cc1ccccc1)NC(=O)[C@H](Cc1ccccc1)NC(=O)CCc1ccccc1)C(=O)N[C@@H](CC(N)=O)C(N)=O (Hydrocinnamoyl-FFRPRN-NH2) | 
 |  | metabolite_detected | CC(C)C[C@H](NC(=O)CCc1ccccc1)C(=O)N[C@@H](Cc1ccccc1)C(=O)N[C@@H](CCCNC(=N)N)C(=O)N1CCC[C@H]1C(=O)N[C@@H](CCCNC(=N)N)C(=O)O (Hydrocinnamoyl-LFRPR-OH) | remaining at 1 h, 1000 µM [5]: 56.9%
Active | Active | metabolite_detected | CC(C)C[C@H](NC(=O)CCc1ccccc1)C(=O)N[C@@H](Cc1ccccc1)C(=O)N[C@@H](CCCNC(=N)N)C(=O)N1CCC[C@H]1C(=O)N[C@@H](CCCNC(=N)N)C(=O)N[C@@H](CC(N)=O)C(N)=O (Hydrocinnamoyl-LFRPRN-NH2) | Drug metabolism [7]: metabolite_detected; remaining at 10 min, 1000 µM [8]: 64%; Drug metabolism [9]: metabolite_detected; Drug metabolism [10]: metabolite_detected; Drug metabolism [11]: metabolite_detected
 |  | metabolite_detected | CC(C)C[C@H](NC(=O)CCc1ccccc1)C(=O)N[C@@H](Cc1ccccc1)C(=O)O (Hydrocinnamoyl-Leu-Phe-OH) | 
inactive | inactive |  | N=C(N)NCCC[C@H](NC(=O)[C@@H]1CCCN1C(=O)[C@H](CCCNC(=N)N)NC(=O)[C@H](Cc1ccccc1)NC(=O)[C@H](Cc1ccccc1)NC(=O)Cc1ccccc1)C(=O)N[C@@H](CC(N)=O)C(N)=O (PhAc-FFRPRN-NH2) | 
Active | Active |  | N=C(N)NCCC[C@H](NC(=O)[C@@H]1CCCN1C(=O)[C@H](CCCNC(=N)N)NC(=O)[C@H](Cc1ccccc1)NC(=O)[C@H](Cc1ccccc1)NC(=O)CCc1cccs1)C(=O)N[C@@H](CC(N)=O)C(N)=O (X1-FFRPRN-NH2) | 
Active | Active |  | N=C(N)NCCC[C@H](NC(=O)[C@@H]1CCCN1C(=O)[C@H](CCCNC(=N)N)NC(=O)[C@H](Cc1ccccc1)NC(=O)[C@H](Cc1ccccc1)NC(=O)Cc1cccs1)C(=O)N[C@@H](CC(N)=O)C(N)=O ({Acetyl(2-thienyl)}-FFRPRN-NH2) | 
 |  |  | N=C(N)NCCC[C@H](NC(=O)[C@@H]1CCCN1C(=O)[C@H](CCCNC(=N)N)NC(=O)[C@H](Cc1ccccc1)NC(=O)[C@H](Cc1c[nH]c2ccccc12)NC(=O)Cc1cccs1)C(=O)O ({Acetyl(2-thienyl)}-WFRPR-OH) | Drug metabolism [2]: metabolite_detected; remaining at 1 h, 1000 µM [5]: 44.7%
